Source: PubChem BioAssay
A selection: hits, their analogues and other compounds. The true share with any hit is near 2.3%.
TRPC6 activator: activates the mouse TRPC6 cation channel | Q61143 | B-score at 10 µM | 310,000 compounds, 0.13% hits | HEK293-TRPC6 membrane potential dye fluorescence; stronger effect = higher value;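 active = B-score of the integrated fluorescence ratio above library mean plus 3 SD, and starting fluorescence ratio within library mean plus 5 SD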;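 note: higher score means more depolarization so channel activation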
Target sequence (Q61143 whole entry, looked up): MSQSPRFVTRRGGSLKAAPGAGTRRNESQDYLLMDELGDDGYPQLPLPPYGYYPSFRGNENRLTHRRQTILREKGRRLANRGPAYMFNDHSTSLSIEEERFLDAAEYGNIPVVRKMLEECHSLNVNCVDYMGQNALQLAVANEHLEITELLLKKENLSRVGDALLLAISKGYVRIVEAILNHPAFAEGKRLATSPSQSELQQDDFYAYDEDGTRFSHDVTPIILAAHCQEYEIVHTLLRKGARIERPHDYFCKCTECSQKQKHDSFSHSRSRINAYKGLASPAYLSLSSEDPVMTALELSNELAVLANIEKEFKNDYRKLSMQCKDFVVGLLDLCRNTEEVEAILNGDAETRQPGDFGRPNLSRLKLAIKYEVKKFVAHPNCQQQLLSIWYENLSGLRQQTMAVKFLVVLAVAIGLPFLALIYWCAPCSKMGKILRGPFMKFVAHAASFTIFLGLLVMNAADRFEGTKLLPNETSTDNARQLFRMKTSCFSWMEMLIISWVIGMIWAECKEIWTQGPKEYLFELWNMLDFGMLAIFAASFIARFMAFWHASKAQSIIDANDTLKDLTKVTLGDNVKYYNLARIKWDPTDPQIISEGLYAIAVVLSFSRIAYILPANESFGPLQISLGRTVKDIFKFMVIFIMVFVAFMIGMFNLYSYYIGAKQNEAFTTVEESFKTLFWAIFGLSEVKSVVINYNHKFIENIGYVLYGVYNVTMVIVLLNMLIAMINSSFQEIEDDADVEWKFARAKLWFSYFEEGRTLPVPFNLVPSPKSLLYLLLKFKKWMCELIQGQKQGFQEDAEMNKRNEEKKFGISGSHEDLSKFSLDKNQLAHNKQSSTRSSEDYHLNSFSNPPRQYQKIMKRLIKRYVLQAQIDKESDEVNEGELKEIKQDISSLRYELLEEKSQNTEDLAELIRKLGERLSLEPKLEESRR
TRPC4 block: inhibitors of mouse TRPC4 channel | B-score at 10 µM | 300,000 compounds, 0.39% hits | Q9QUQ5 | AID 2247 | HEK293 TRPC4beta/mu-opioid, DAMGO-evoked Fluo4 calcium flux; stronger effect = lower value;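 active = B-score over 3 SD under the library average, no early fluorescence shift, positive overall ratio signal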
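material = TRPC4beta/mu-opioid receptor HEK293 cell line | probe or stimulus = sequential submaximal and maximal DAMGO stimulation | compound dosing = one concentration per compound | measured by = Fluo4 Ca2+ flux fluorescence | evaluation = integrated fluorescence ratio relative to baseline, converted to per-well B score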
TRPC6 inh: inhibitors of mouse TRPC6 channel | B-score at 10 µM | 310,000 compounds, 1.1% hits | HEK293-TRPC6, membrane potential dye, ACh-evoked depolarization; stronger effect = lower value | Q61143;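 active = B-score under library mean minus 3 SD, initial fluorescence not abnormally high, positive integrated signal ratio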;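 note: B-score derived from integrated fluorescence ratio over the kinetic read; more negative B-score means stronger inhibition of depolarization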
TRPC4 potent: allosteric potentiators of mouse TRPC4 channel | Q9QUQ5 | HEK293 TRPC4beta/mu-opioid, DAMGO EC20, Fluo-4 Ca2+ flux; stronger effect = higher value | B-score at 10 µM | 310,000 compounds, 0.42% hits;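 active = B-score of calcium response area above 5 SD of library B-scores, with initial fluorescence ratio within 5 SD of library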
TRPC4 agonist: opens the mouse TRPC4 cation channel; Q9QUQ5; HEK293 TRPC4beta/mu-opioid, Fluo4 calcium fluorescence; stronger effect = higher value; B-score at 10 µM; 310,000 compounds, 0.49% hits; AID 2237;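 active = B-score above 5 SD of library B-scores, and initial fluorescence ratio not above library mean plus 5 SD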;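 note: positive B-score marks a calcium rise read as TRPC4 activation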
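Assay system: HEK293 cells stably co-expressing mouse TRPC4beta and mu-opioid receptor / Timing: Fluo4 dye loading 45 min at room temperature, 110 s recording / Signal: Fluo4 calcium-sensitive dye fluorescence, kinetic, 1 Hz baseline / Read-out: integrated baseline-normalised fluorescence ratio, converted to per-well B score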
Hits are given with their value; - = inactive; ! = not active in a repeat.

SMILES | TRPC6 activator | TRPC4 block | TRPC6 inh | TRPC4 potent | TRPC4 agonist
CCOc1cccc2sc(N(CCCN(C)C)C(=O)c3ccc(S(=O)(=O)N4CCc5ccccc5C4)cc3)nc12 | - | - | - | - | -
Cc1ccc(SCCNCc2ccco2)cc1 | - | - | - | 10 | -
CC(=O)c1ccc(N2CCN(C(=O)C(=O)c3c(C)[nH]c4ccccc34)CC2)cc1 | - | - | - | 10 | -
O=C(NCCOc1ccccc1)C1CCC(=O)N(CCN2CCOCC2)C1 (stereo not given) | - | - | - | - | -
CCCCC1(c2ccc(F)cc2)NC(=O)N(CC(=O)N2CCN(C(=O)c3ccco3)CC2)C1=O (stereo not given) | - | - | - | - | -
Cc1ccc(-c2nc3c(c(=O)c4ccccc4n3C)c(=O)n2-c2ccc(F)cc2)cc1 | - | - | - | - | -
COc1ccc(C(=O)NNC(=S)NC(=O)c2cccs2)cc1 | - | - | - | - | 85
CCOC(=O)N1CCN(C2=Nc3cccc4cccc2c34)CC1 | - | - | -7.4 | - | -
O=C(O)c1nccnc1C(=O)Nc1ccc(S(=O)(=O)N2CCOCC2)cc1 | - | - | - | - | -
COc1ccc(C(=O)C2CCN(CC(=O)Nc3ccc(C)cc3)CC2)cc1 | - | - | - | - | -
CCCCOC(=O)/C(=C/c1cn(C)c2ccccc12)NC(=O)c1ccc(OC)cc1 | - | - | - | - | -
COC(=O)NCC(c1ccc2c(c1)OCO2)N1CCN(c2ccc(OC)cc2)CC1 (stereo not given) | - | - | - | - | 67
O=C(CSCc1ccc(Cl)cc1)NCc1ccccn1 | - | - | - | - | -
CN(C)CCCN(C(=O)c1ccc(S(=O)(=O)N2CCc3ccccc32)cc1)c1nc2ccc(F)cc2s1 | - | - | - | - | 111
O=C(Cn1cncn1)c1ccc(F)cc1F | - | - | - | - | -
Nc1nc(-c2ccc(-n3nncc3-c3ccco3)cc2)cs1 | - | -5 | - | - | -
O=C(N=Nc1c(O)[nH]c2ccccc12)c1ccco1 | - | - | - | - | -
COc1ccc(C(C(=O)NC2CCCC2)N(C(=O)c2ccco2)c2cc3c(cc2C(C)=O)OCO3)cc1 (stereo not given) | - | - | - | - | -
CC(=O)c1cccc(N(CC(=O)NC2CCCC2)C(=O)c2csnn2)c1 | - | - | - | - | -
Cn1c(NCc2ccc(Cl)cc2)nc2ccccc21 | - | - | - | - | -
O=[N+]([O-])c1cc(C(F)(F)F)ccc1N1CCCNCC1 | - | - | - | 42 | 83
O=C([O-])c1cc(-c2ccccc2)cc(-c2ccccc2)[n+]1Cc1ccccc1 | - | - | -5.4 | - | -
CC(=O)c1c2c3c(cccc3n(C)c1=O)C(=O)c1ccccc1-2 | - | - | - | - | -
CN1CCN(Cc2c(C(=O)N/N=C/c3cccc(Br)c3)nnn2-c2nonc2N)CC1 | - | - | - | - | 43
O=C(c1ccccc1)c1ccc(OCC(O)CNC2CCCc3ccccc32)cc1 (stereo not given) | - | - | - | - | -
SMILES | TRPC6 activator | TRPC4 block | TRPC6 inh | TRPC4 potent | TRPC4 agonist
CCCN1CCN(C(=S)NCc2ccc(Cl)cc2)CC1 | - | - | - | 22 | -
Cc1ccc2cc(CN(CCCN3CCOCC3)C(c3nnnn3Cc3ccco3)C(C)C)c(=O)[nH]c2c1C (stereo not given) | - | -9 | - | - | -
O=C(CSc1nc2[nH]ncc2c(=O)n1-c1ccccc1Br)NCc1ccccc1Cl | - | -6 | - | - | -
CCOC(=O)C1(Cc2ccccc2)CCN(Cc2cccn2-c2cccnc2)CC1 | - | - | - | - | 45
CCCc1cc(-c2n[nH]c(=S)n2CC(C)C)cs1 | - | - | - | 13 | -
Cc1ccc(-n2cc(CNCCc3cscn3)c(-c3ccc(F)cc3)n2)cc1 | - | - | - | - | 130
Clc1ccc2c(c1)-c1nnc(Br)n1-c1ccccc1S2 | - | -6 | - | - | -
Cc1ncsc1CCOC(=O)c1cccc([N+](=O)[O-])c1 | - | -6! | - | - | -
COc1cccc(OCc2nn3c(=O)c(-c4ccccc4)nnc3s2)c1 | - | - | - | - | -
CCOc1ccccc1C(=O)Nc1cccc2cccnc12 | - | - | - | - | -
COc1ccc(-c2nnc(SCc3ccc(C(=O)O)cc3)n2N)cc1 | - | - | - | - | -
Cc1cccc(C(C)C)c1NC(=O)C(C)OC(=O)Cc1n[nH]c(=O)c2ccccc12 (stereo not given) | - | - | - | - | -
COC(=O)C1=C(C)N=c2s/c(=C3\C(=O)Nc4ccccc43)c(=O)n2C1c1ccccc1 (stereo not given) | - | - | -5.91 | - | -
O=C(c1ccc2c(c1)OCO2)C1CCCN(Cc2cccn2-c2cccnc2)C1 (stereo not given) | - | -6 | - | - | -
CCOC(=O)CSc1nc2c(sc(=S)n2Cc2ccco2)c(=O)n1-c1ccccc1 | - | -6 | - | - | -
CCN(CC)CCn1c(=N)n(CC(O)COc2cccc(C)c2)c2ccccc21 (stereo not given) | - | -5 | - | - | -
CCc1ccc(-c2csc(NC(=O)COC(=O)CCc3nc4ccccc4s3)n2)cc1 | - | - | - | - | -
CCN(CC)CCN(C(=O)c1ccc2c(c1)CCCC2)c1nc2ccc(F)cc2s1 | - | - | - | - | -
O=C(CCCc1ccccc1)Nc1ccc2c(c1)OCCO2 | - | - | - | - | -
CCn1c(N2CCN(S(=O)(=O)c3ccccc3C(F)(F)F)CC2)nc2ccccc21 | - | - | - | - | 119
Cc1nc2c(c(=O)c3ccccc3n2C)c(=O)n1C1CCCCCC1 | - | - | - | - | -
CC(NCCC1(C(C)C)CCOC(C)(C)C1)c1cccs1 (stereo not given) | - | - | - | - | -
CC(NCc1cc(Br)ccc1OCC(=O)NCc1ccccc1)c1ccccc1 (stereo not given) | - | -8 | - | - | 61
CCn1c(SCC(=O)Nc2ccc(C)cc2)nc2sc3c(c2c1=O)CCN(C)C3 | - | - | - | - | -
O=C(Nc1nnc(-c2ccccc2)o1)c1ccc(Cl)cc1 | - | - | - | - | 48
COC(=O)c1ccc(CN2CCCC(CO)(Cc3ccc(F)cc3F)C2)cc1 (stereo not given) | - | - | - | - | -
